Measurements published in article PMC6422681 (Science signaling, 2018).
Counter-ions that a name gives are not always drawn.

Legend:
ERK1/2 = ERK1/2 phosphorylation assay; type: cell-based, human; conditions: Jurkat cells, 30 nM CXCL12, time points up to 30 min
CXCR4 [1] = biological target: T1, CXCR4 (Homo sapiens, UniProt P61073); test: Flow cytometry of CXCR4 cell surface expression on Jurkat cells; type: cell-based
CXCR4 [2] = biological target: T1, CXCR4; conditions: Jurkat cells, 72 hours, fig. S1
CXCR4 [3] = biological target: T1, CXCR4; test: CXCR4 phosphorylation assay; type: cell-based; conditions: Jurkat cells, 1 μM AMD3100 or 10 μM X4-2-6 for 30 min, then 30 nM CXCL12 for 30 min
CXCR4 [4] = biological target: T1, CXCR4; test: cAMP concentration by ELISA in Jurkat cells; type: cell-based; conditions: 100 μM forskolin, 30 nM CXCL12
Summary of the method: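 Jurkat cells (5×10^6), serum-starved 6 hours in RPMI 1640 with penicillin-streptomycin and L-glutamine. Steps: 100 μM forskolin or vehicle 30 min; then vehicle or antagonists 30 min; then 30 nM CXCL12 30 min. cAMP measured in lysates by direct ELISA; relative change calculated. Means ± SD of three independent experiments, six replicates per condition.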

CXCR4 [5] = biological target: T1, CXCR4; test: Flow cytometry of CXCL12-stimulated CXCR4 endocytosis in Jurkat cells; type: cell-based; conditions: 30 nM CXCL12, antagonist 30 min before
Summary of the method: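 Jurkat cells (1×10^5), serum-starved 6 hours, got vehicle or antagonist 30 min before 30 nM CXCL12. At set times, washed three times in ice-cold PBS/1% BSA, stained 20 min with PE-anti-CXCR4 (4G10 or 12G5) or isotype controls, and fixed in 4% paraformaldehyde. Surface CXCR4 read by flow cytometry against CXCL12 alone. Means ± SD; three experiments in triplicate.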

CXCR4 [6] = test: PRESTO-Tango assay of BA2 recruitment to CXCR4; type: cell-based; conditions: HTLA cells, increasing CXCL12 with 1 μM AMD3100 or 10 μM X4-2-6, 1 hour, 37°C
Summary of the method: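 HTLA cells were lipofected with Tango plasmids. After one day they were plated on poly-L-lysine-coated wells and allowed to attach 4 h before treatment with CXCL12 plus vehicle or test compound. Read-out was luminescence after adding a 1:5 mix of Bright-Glo with HBSS/20 mM Hepes and incubating at room temperature.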

Gαi = test: GTP loading of Gαi; type: cell-based, human; conditions: Jurkat cells
CXCR4 [7] = biological target: T1, CXCR4; test: Transwell chemotaxis of Jurkat cells toward CXCL12; type: cell-based; conditions: Jurkat cells treated 1 hour with 80 μM dynasore, 30 nM CXCL12

T1 sequence (P61073 whole entry): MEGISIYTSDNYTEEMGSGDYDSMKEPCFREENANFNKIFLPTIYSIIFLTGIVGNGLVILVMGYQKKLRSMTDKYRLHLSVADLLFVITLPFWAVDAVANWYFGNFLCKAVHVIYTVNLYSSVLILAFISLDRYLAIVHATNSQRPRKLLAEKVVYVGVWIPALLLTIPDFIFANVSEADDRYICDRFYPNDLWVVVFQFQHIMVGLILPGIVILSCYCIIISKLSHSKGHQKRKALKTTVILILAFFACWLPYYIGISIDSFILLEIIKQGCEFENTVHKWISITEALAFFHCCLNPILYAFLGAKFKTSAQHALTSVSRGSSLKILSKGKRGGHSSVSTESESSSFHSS

Row | SMILES | pERK1/2 (Thr202/Tyr204) generation after CXCL12 (ERK1/2) | CXCR4 cell surface expression after dynasore (CXCR4 [1]; 80 μM dynasore for 1 hour, antibody clone 4G10) | CXCR4 cell surface expression after prolonged exposure (CXCR4 [1]; 72 hours, compared to vehicle-treated cells) | total CXCR4 protein amount (CXCR4 [2]) | phosphorylation of Ser324/325 or Ser339 in the C terminus of CXCR4 (CXCR4 [3]) | cAMP amounts in forskolin and CXCL12 treated cells (CXCR4 [4]) | CXCL12-mediated CXCR4 internalization (endocytosis) (CXCR4 [5]) | increase of CXCL12 EC50 for BA2 recruitment (CXCR4 [6]) | amount of Gαi-GTP in CXCL12-treated cells (Gαi) | potency of AMD3100 to inhibit chemotaxis after dynasore treatment (CXCR4 [7])
1 | Nn1cnc2scc(-c3ccc(Cc4ccccc4)cc3)c2c1=O [barbadin] | increased the early and late peaks in pERK1/2 abundance |  |  |  |  |  |  |  |  | 
2 | O=C(N/N=C/c1ccc(O)c(O)c1)c1cc2ccccc2cc1O [dynasore] |  | increased CXCR4 cell surface expression |  |  |  |  |  |  |  | 
3 | c1cc(CN2CCCNCCNCCCNCC2)ccc1CN1CCCNCCNCCCNCC1 [AMD3100, AMD3100 octahydrochloride hydrate] | inhibited both early and late peaks in pERK1/2 generation |  | increased cell surface CXCR4 expression | increased the total CXCR4 protein amount | inhibited this posttranslational modification | returned cAMP amounts to those observed in cells treated with forskolin alone | inhibited CXCL12-mediated receptor internalization | more than 3500 fold | reduced the amount of Gαi-GTP | reduced potency
